Source: ChEMBL document CHEMBL1138253, “Cytotoxic and apoptotic activities of novel amino analogues of boswellic acids” (2007)

Legend:
Format in all cases: functional
[1] = system: MCF7; assay: Cytotoxicity against human MCF7 cells at 10 uM after 48 hrs; conditions: MCF7, 48 h
Outline: (§1)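 SRB growth assay. DMSO stock (1 × 10^-2 M) diluted in RPMI-1640 (2 mM glutamine, pH 7.4, 10% FCS, antibiotics). Trypsinized subconfluent cells with >97% viability (trypan blue) seeded at 10^5 cells/ml and grown 24 h, then exposed to compound 48 h at 37 °C, 5% CO2. Fixed with TCA at 4 °C for 1 h, stained with 0.4% SRB, solubilized in 0.01 M Tris pH 10.4, OD read at 540 nm. Run in triplicate; mean of three experiments.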

[2] = system: DU-145; assay: Cytotoxicity against human DU145 cells at 10 uM after 48 hrs; conditions: DU-145, 48 h; outline: as §1
[3] = system: SW-620; assay: Cytotoxicity against human SW620 cells at 10 uM after 48 hrs; conditions: SW-620, 48 h; outline: as §1
[4] = Cytotoxicity against human 502713 cells at 10 uM after 48 hrs; conditions: Homo sapiens, 502713, 48 h; outline: as §1
[5] = system: HT-29; assay: Cytotoxicity against human HT29 cells at 10 uM after 48 hrs; conditions: HT-29, 48 h; outline: as §1

CC(=O)O[C@H]1C(=O)[C@@]2(C)[C@H]([C@H](OC(=O)c3ccccc3)[C@]3(O)C[C@H](OC(=O)[C@H](O)[C@@H](NC(=O)c4ccccc4)c4ccccc4)C(C)=C1C3(C)C)[C@]1(OC(C)=O)CO[C@@H]1C[C@@H]2O [PACLITAXEL]
inhibition at 10 µM [1]: 46% | inhibition at 10 µM [2]: 53% | inhibition at 10 µM [3]: 41% | inhibition at 10 µM [4]: 26% | inhibition at 10 µM [5]: 76%

COC(=O)[C@@]1(C)[C@H](O)CC[C@@]2(C)[C@H]1CC[C@]1(C)[C@@H]2C(=O)C=C2[C@@H]3[C@@H](C)[C@H](C)CC[C@]3(C)CC[C@]21C
inhibition at 10 µM [1]: 0% | inhibition at 10 µM [2]: 12% | inhibition at 10 µM [3]: 1% | inhibition at 10 µM [4]: 19% | inhibition at 10 µM [5]: 0%

C[C@H]1[C@H](C)CC[C@]2(C)CC[C@]3(C)C(=CC(=O)[C@@H]4[C@@]5(C)CC[C@H](O)[C@](C)(C(=O)O)[C@@H]5CC[C@]43C)[C@H]12
inhibition at 10 µM [1]: 16% | inhibition at 10 µM [2]: 3% | inhibition at 10 µM [3]: 1% | inhibition at 10 µM [4]: 27% | inhibition at 10 µM [5]: 0%

CC(=O)O[C@H]1CC[C@@]2(C)[C@@H](CC[C@]3(C)[C@@H]2C(=O)C=C2[C@@H]4[C@@H](C)[C@H](C)CC[C@]4(C)CC[C@]23C)[C@@]1(C)C(=O)O
inhibition at 10 µM [1]: 21% | inhibition at 10 µM [2]: 0% | inhibition at 10 µM [3]: 0% | inhibition at 10 µM [4]: 23% | inhibition at 10 µM [5]: 19%

COC(=O)[C@@]1(C)C(=O)CC[C@]2(C)[C@H]3C(=O)C=C4[C@@H]5[C@@H](C)[C@H](C)CC[C@]5(C)CC[C@@]4(C)[C@]3(C)CC[C@@H]12
inhibition at 10 µM [1]: 3% | inhibition at 10 µM [2]: 13% | inhibition at 10 µM [3]: 2% | inhibition at 10 µM [4]: 20% | inhibition at 10 µM [5]: 5%

CCC(=O)N[C@]1(C)[C@@H]2CC[C@]3(C)[C@H](C(=O)C=C4[C@@H]5[C@@H](C)[C@H](C)CC[C@]5(C)CC[C@]43C)[C@@]2(C)CC[C@H]1OC(=O)CC
inhibition at 10 µM [1]: 4% | inhibition at 10 µM [2]: 0% | inhibition at 10 µM [3]: 0% | inhibition at 10 µM [4]: 24% | inhibition at 10 µM [5]: 0%

C[C@H]1[C@H](C)CC[C@]2(C)CC[C@]3(C)C(=CC(=O)[C@@H]4[C@@]5(C)CC[C@@H](O)[C@](C)(C(=O)O)[C@@H]5CC[C@]43C)[C@H]12 [11-KETO BOSWELLIC ACID]
inhibition at 10 µM [1]: 0% | inhibition at 10 µM [2]: 0% | inhibition at 10 µM [3]: 7% | inhibition at 10 µM [4]: 0% | inhibition at 10 µM [5]: 7%

CCC(=O)N[C@]1(C)[C@@H]2CC[C@]3(C)[C@H](CC=C4[C@@H]5[C@@H](C)[C@H](C)CC[C@]5(C)CC[C@]43C)[C@@]2(C)CC[C@H]1OC(=O)CC
inhibition at 10 µM [1]: 35% | inhibition at 10 µM [2]: 8% | inhibition at 10 µM [3]: 0% | inhibition at 10 µM [4]: 9% | inhibition at 10 µM [5]: 0%

CCCC(=O)N[C@@]1(C)[C@@H](OC(=O)CCC)CC[C@@]2(C)[C@H]1CC[C@]1(C)[C@@H]2CC=C2[C@@H]3[C@@H](C)[C@H](C)CC[C@]3(C)CC[C@]21C
inhibition at 10 µM [1]: 0% | inhibition at 10 µM [2]: 0% | inhibition at 10 µM [3]: 21% | inhibition at 10 µM [4]: 14% | inhibition at 10 µM [5]: 0%

CCCC(=O)N[C@]1(C)[C@@H]2CC[C@]3(C)[C@H](CC=C4[C@@H]5[C@@H](C)[C@H](C)CC[C@]5(C)CC[C@]43C)[C@@]2(C)CC[C@H]1OC(=O)CCC
inhibition at 10 µM [1]: 0% | inhibition at 10 µM [2]: 0% | inhibition at 10 µM [3]: 0% | inhibition at 10 µM [4]: 7% | inhibition at 10 µM [5]: 0%

CC(=O)O[C@@H]1CC[C@@]2(C)[C@@H](CC[C@]3(C)[C@@H]2CC=C2[C@@H]4[C@@H](C)[C@H](C)CC[C@]4(C)CC[C@]23C)[C@@]1(C)C(=O)O
inhibition at 10 µM [1]: 0% | inhibition at 10 µM [2]: 0% | inhibition at 10 µM [3]: 5% | inhibition at 10 µM [4]: 20% | inhibition at 10 µM [5]: 36%

CC(=O)O[C@H]1CC[C@@]2(C)[C@@H](CC[C@]3(C)[C@@H]2C(=O)C=C2[C@@H]4[C@@H](C)[C@H](C)CC[C@]4(C)CC[C@]23C)[C@@]1(C)N=C=O
inhibition at 10 µM [1]: 9% | inhibition at 10 µM [2]: 0% | inhibition at 10 µM [3]: 20% | inhibition at 10 µM [4]: 0% | inhibition at 10 µM [5]: 5%

CC(=O)O[C@@H]1CC[C@@]2(C)[C@@H](CC[C@]3(C)[C@@H]2CC=C2[C@@H]4[C@@H](C)[C@H](C)CC[C@]4(C)CC[C@]23C)[C@@]1(C)N=C=O
inhibition at 10 µM [1]: 30% | inhibition at 10 µM [2]: 0% | inhibition at 10 µM [3]: 0% | inhibition at 10 µM [4]: 0% | inhibition at 10 µM [5]: 22%

CCC(=O)N[C@@]1(C)[C@@H](OC(=O)CC)CC[C@@]2(C)[C@H]1CC[C@]1(C)[C@@H]2CC=C2[C@@H]3[C@@H](C)[C@H](C)CC[C@]3(C)CC[C@]21C
inhibition at 10 µM [1]: 0% | inhibition at 10 µM [2]: 11% | inhibition at 10 µM [3]: 13% | inhibition at 10 µM [4]: 0% | inhibition at 10 µM [5]: 24%

CC(=O)O[C@H]1CC[C@@]2(C)[C@@H](CC[C@]3(C)[C@@H]2CC=C2[C@@H]4[C@@H](C)[C@H](C)CC[C@]4(C)CC[C@]23C)[C@@]1(C)N=C=O
inhibition at 10 µM [1]: 50% | inhibition at 10 µM [2]: 18% | inhibition at 10 µM [3]: 6% | inhibition at 10 µM [4]: 3% | inhibition at 10 µM [5]: 2%

CC(=O)O[C@H]1CC[C@@]2(C)[C@@H](CC[C@]3(C)[C@@H]2CC=C2[C@@H]4[C@@H](C)[C@H](C)CC[C@]4(C)CC[C@]23C)[C@@]1(C)C(=O)O
inhibition at 10 µM [1]: 15% | inhibition at 10 µM [2]: 0% | inhibition at 10 µM [3]: 20% | inhibition at 10 µM [4]: 12% | inhibition at 10 µM [5]: 17%

CC(=O)O[C@@H]1CC[C@@]2(C)[C@@H](CC[C@]3(C)[C@@H]2C(=O)C=C2[C@@H]4[C@@H](C)[C@H](C)CC[C@]4(C)CC[C@]23C)[C@@]1(C)N=C=O
inhibition at 10 µM [1]: 10% | inhibition at 10 µM [2]: 0% | inhibition at 10 µM [3]: 0% | inhibition at 10 µM [4]: 2% | inhibition at 10 µM [5]: 0%

CC(=O)N[C@]1(C)[C@@H]2CC[C@]3(C)[C@H](CC=C4[C@@H]5[C@@H](C)[C@H](C)CC[C@]5(C)CC[C@]43C)[C@@]2(C)CC[C@H]1OC(C)=O
inhibition at 10 µM [1]: 57% | inhibition at 10 µM [2]: 8% | inhibition at 10 µM [3]: 0% | inhibition at 10 µM [4]: 7% | inhibition at 10 µM [5]: 0%

COC(=O)[C@]1(C)[C@@H]2CC[C@]3(C)[C@H](CC=C4[C@@H]5[C@@H](C)[C@H](C)CC[C@]5(C)CC[C@]43C)[C@@]2(C)CC[C@@H]1O
inhibition at 10 µM [1]: 0% | inhibition at 10 µM [2]: 0% | inhibition at 10 µM [3]: 12% | inhibition at 10 µM [4]: 9% | inhibition at 10 µM [5]: 0%

COC(=O)[C@]1(C)[C@@H]2CC[C@]3(C)[C@H](C(=O)C=C4[C@@H]5[C@@H](C)[C@H](C)CC[C@]5(C)CC[C@]43C)[C@@]2(C)CC[C@@H]1O
inhibition at 10 µM [1]: 0% | inhibition at 10 µM [2]: 0% | inhibition at 10 µM [3]: 11% | inhibition at 10 µM [4]: 10% | inhibition at 10 µM [5]: 3%

CO[C@@]12[C@H](COC(N)=O)C3=C(C(=O)C(C)=C(N)C3=O)N1C[C@@H]1N[C@@H]12 [MITOMYCIN]
inhibition at 10 µM [1]: 78% | inhibition at 10 µM [2]: 56% | inhibition at 10 µM [3]: 67% | inhibition at 10 µM [4]: 84% | inhibition at 10 µM [5]: 63%

COC(=O)[C@@]1(C)C(=O)CC[C@]2(C)[C@H]3CC=C4[C@@H]5[C@@H](C)[C@H](C)CC[C@]5(C)CC[C@@]4(C)[C@]3(C)CC[C@@H]12
inhibition at 10 µM [1]: 0% | inhibition at 10 µM [2]: 12% | inhibition at 10 µM [3]: 3% | inhibition at 10 µM [4]: 27% | inhibition at 10 µM [5]: 12%

C[C@H]1[C@H](C)CC[C@]2(C)CC[C@]3(C)C(=CC(=O)[C@@H]4[C@@]5(C)CC[C@H](O)[C@](C)(N)[C@@H]5CC[C@]43C)[C@H]12
inhibition at 10 µM [1]: 17% | inhibition at 10 µM [2]: 0% | inhibition at 10 µM [3]: 7% | inhibition at 10 µM [4]: 0% | inhibition at 10 µM [5]: 0%

CCCC(=O)N[C@]1(C)[C@@H]2CC[C@]3(C)[C@H](C(=O)C=C4[C@@H]5[C@@H](C)[C@H](C)CC[C@]5(C)CC[C@]43C)[C@@]2(C)CC[C@H]1OC(=O)CCC
inhibition at 10 µM [1]: 0% | inhibition at 10 µM [2]: 0% | inhibition at 10 µM [3]: 0% | inhibition at 10 µM [4]: 12% | inhibition at 10 µM [5]: 0%

CC(=O)O[C@@H]1CC[C@@]2(C)[C@@H](CC[C@]3(C)[C@@H]2C(=O)C=C2[C@@H]4[C@@H](C)[C@H](C)CC[C@]4(C)CC[C@]23C)[C@@]1(C)C(=O)O [AKBA]
inhibition at 10 µM [1]: 12% | inhibition at 10 µM [2]: 10% | inhibition at 10 µM [3]: 2% | inhibition at 10 µM [4]: 8% | inhibition at 10 µM [5]: 24%

COC(=O)[C@@]1(C)[C@H](O)CC[C@@]2(C)[C@H]1CC[C@]1(C)[C@@H]2CC=C2[C@@H]3[C@@H](C)[C@H](C)CC[C@]3(C)CC[C@]21C
inhibition at 10 µM [1]: 1% | inhibition at 10 µM [2]: 13% | inhibition at 10 µM [3]: 0% | inhibition at 10 µM [4]: 23% | inhibition at 10 µM [5]: 0%

C[C@H]1[C@H](C)CC[C@]2(C)CC[C@]3(C)C(=CC[C@@H]4[C@@]5(C)CC[C@H](O)[C@](C)(N)[C@@H]5CC[C@]43C)[C@H]12
inhibition at 10 µM [1]: 0% | inhibition at 10 µM [2]: 16% | inhibition at 10 µM [3]: 63% | inhibition at 10 µM [4]: 23% | inhibition at 10 µM [5]: 51%

CC(=O)N[C@@]1(C)[C@@H](OC(C)=O)CC[C@@]2(C)[C@H]1CC[C@]1(C)[C@@H]2CC=C2[C@@H]3[C@@H](C)[C@H](C)CC[C@]3(C)CC[C@]21C
inhibition at 10 µM [1]: 2% | inhibition at 10 µM [2]: 6% | inhibition at 10 µM [3]: 43% | inhibition at 10 µM [4]: 0% | inhibition at 10 µM [5]: 27%
